ChEMBL document CHEMBL5247578, “Effective synthesis of benzimidazoles-imidazo[1,2-a]pyrazine conjugates: A comparative study of mono-and bis-benzimidazoles for antitumor activity” (Eur J Med Chem, 2019)

Assays:
UACC-62 = test: Antiproliferative activity against human UACC-62 cells assessed as cell growth at 0.00001 M incubated for 48 hrs by SRB assay relative to control; assay type: functional; conditions: read-out: Activity
OVCAR-4 = test: Antiproliferative activity against human OVCAR-4 cells assessed as cell growth inhibition by measuring lethal concentration incubated for 48 hrs by sulforhodamine B assay; assay type: functional; conditions: read-out: LC50 (the source's name)
UO-31 = test: Antiproliferative activity against human UO-31 cells assessed as cell growth at 0.000001 M incubated for 48 hrs by SRB assay relative to control; assay type: functional; conditions: read-out: Activity
SN12C = test: Antiproliferative activity against human SN12C cells assessed as cell growth at 0.000001 M incubated for 48 hrs by SRB assay relative to control; assay type: functional; conditions: read-out: Activity
MDA-MB-231 = test: Antiproliferative activity against human MDA-MB-231 cells assessed as cell growth at 0.00001 M incubated for 48 hrs by SRB assay relative to control; assay type: functional; conditions: read-out: Activity
SK-MEL-2 [1] = test: Antiproliferative activity against human SK-MEL-2 cells assessed as cell growth at 0.00000001 M incubated for 48 hrs by SRB assay relative to control; assay type: functional; conditions: dose 10 nM, read-out: Activity
OVCAR-5 = test: Antiproliferative activity against human OVCAR-5 cells assessed as cell growth at 0.000001 M incubated for 48 hrs by SRB assay relative to control; assay type: functional; conditions: read-out: Activity
IGROV-1 = test: Antiproliferative activity against human IGROV-1 cells assessed as cell growth inhibition by measuring lethal concentration incubated for 48 hrs by sulforhodamine B assay; assay type: functional; conditions: read-out: LC50 (the source's name)
SR = test: Growth inhibition against human SR cells assessed as total growth inhibitory concentration incubated for 48 hrs by sulforhodamine B assay; assay type: functional
SK-MEL-2 [2] = test: Antiproliferative activity against human SK-MEL-2 cells assessed as cell growth at 0.0001 M incubated for 48 hrs by SRB assay relative to control; assay type: functional; conditions: read-out: Activity
Calf thymus DNA = test: Binding affinity to calf thymus DNA assessed as intercalation by measuring hypochromic shift at 20 uM by UV-vis spectrophotometric method relative to control; assay type: nucleic-acid assay; conditions: Bos taurus
UACC-257 [3] = test: Antiproliferative activity against human UACC-257 cells assessed as cell growth at 0.0001 M incubated for 48 hrs by SRB assay relative to control; assay type: functional; conditions: read-out: Activity
HCC 2998 = test: Antiproliferative activity against human HCC 2998 cells assessed as cell growth at 0.0001 M incubated for 48 hrs by SRB assay relative to control; assay type: functional; conditions: read-out: Activity
Outline: (§1)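 NCI-60 five-dose screen (10^-4 to 10^-8 M). Cells grown in RPMI 1640 with 5% FBS and 2 mM L-glutamine, plated at 5,000-40,000 cells/well and preincubated 24 h. Drug given from DMSO stock, then 48 h at 37 °C, 5% CO2. For adherent lines, cells fixed with cold TCA, SRB-stained and read at 515 nm. Percent growth taken against time-zero and untreated control.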

ACHN = test: Growth inhibition against human ACHN cells assessed as total growth inhibitory concentration incubated for 48 hrs by sulforhodamine B assay; assay type: functional
SK-OV-3 = test: Antiproliferative activity against human SK-OV-3 cells assessed as cell growth at 0.000001 M incubated for 48 hrs by SRB assay relative to control; assay type: functional; conditions: read-out: Activity
A549 = test: Antiproliferative activity against human A549 cells assessed as cell growth at 0.000001 M incubated for 48 hrs by SRB assay relative to control; assay type: functional; conditions: read-out: Activity
Outline: (§2)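 NCI-60 five-dose screen over 10^-4–10^-8 M (10-fold dilutions). Cells grown in RPMI 1640 with 5% FBS and 2 mM L-glutamine, seeded at 5,000–40,000 cells/well and preincubated 24 h. Drug from DMSO stock, 48 h at 37 °C, 5% CO2. Adherent cells TCA-fixed and stained with 0.4% SRB; A515 read. Percent growth = (Ti−Tz)/(C−Tz)×100, or (Ti−Tz)/Tz×100 when Ti<Tz.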

COLO 205 = test: Antiproliferative activity against human COLO 205 cells assessed as cell growth at 0.00001 M incubated for 48 hrs by SRB assay relative to control; assay type: functional; conditions: read-out: Activity; outline: as §2
MOLT-4 = test: Antiproliferative activity against human MOLT-4 cells assessed as cell growth at 0.00000001 M incubated for 48 hrs by SRB assay relative to control; assay type: functional; conditions: dose 10 nM, read-out: Activity
Hs-578T = test: Antiproliferative activity against human Hs-578T cells assessed as cell growth inhibition by measuring lethal concentration incubated for 48 hrs by sulforhodamine B assay; assay type: functional; conditions: read-out: LC50 (the source's name)
BT-549 = test: Growth inhibition against human BT-549 cells assessed as total growth inhibitory concentration incubated for 48 hrs by sulforhodamine B assay; assay type: functional
UACC-257 [4] = test: Growth inhibition against human UACC-257 cells incubated for 48 hrs by sulforhodamine B assay; assay type: functional
NCI/ADR-RES = test: Growth inhibition against human NCI/ADR-RES cells incubated for 48 hrs by sulforhodamine B assay; assay type: functional
LOX IMVI = test: Antiproliferative activity against human LOX IMVI cells assessed as cell growth at 0.00001 M incubated for 48 hrs by SRB assay relative to control; assay type: functional; conditions: read-out: Activity
SF-539 = test: Antiproliferative activity against human SF-539 cells assessed as cell growth at 0.00001 M incubated for 48 hrs by SRB assay relative to control; assay type: functional; conditions: read-out: Activity
SNB-75 [5] = test: Antiproliferative activity against human SNB-75 cells assessed as cell growth at 0.0001 M incubated for 48 hrs by SRB assay relative to control; assay type: functional; conditions: read-out: Activity
MCF7 = test: Antiproliferative activity against human MCF7 cells assessed as cell growth at 0.000001 M incubated for 48 hrs by SRB assay relative to control; assay type: functional; conditions: read-out: Activity
OVCAR-3 = test: Antiproliferative activity against human OVCAR-3 cells assessed as cell growth at 0.0001 M incubated for 48 hrs by SRB assay relative to control; assay type: functional; conditions: read-out: Activity
NCI-H23 = test: Antiproliferative activity against human NCI-H23 cells assessed as cell growth at 0.00000001 M incubated for 48 hrs by SRB assay relative to control; assay type: functional; conditions: dose 10 nM, read-out: Activity
SNB-75 [6] = test: Antiproliferative activity against human SNB-75 cells assessed as cell growth at 0.00001 M incubated for 48 hrs by SRB assay relative to control; assay type: functional; conditions: read-out: Activity
OVCAR-8 [7] = test: Antiproliferative activity against human OVCAR-8 cells assessed as cell growth at 0.00000001 M incubated for 48 hrs by SRB assay relative to control; assay type: functional; conditions: dose 10 nM, read-out: Activity
RXF 393 = test: Antiproliferative activity against human RXF 393 cells assessed as cell growth at 0.0000001 M incubated for 48 hrs by SRB assay relative to control; assay type: functional; conditions: dose 100 nM, read-out: Activity
OVCAR-8 [8] = test: Antiproliferative activity against human OVCAR-8 cells assessed as cell growth at 0.00001 M incubated for 48 hrs by SRB assay relative to control; assay type: functional; conditions: read-out: Activity
HL-60 = test: Growth inhibition against human HL-60 cells incubated for 48 hrs by sulforhodamine B assay; assay type: functional
HCT-15 = test: Antiproliferative activity against human HCT-15 cells assessed as cell growth at 0.0001 M incubated for 48 hrs by SRB assay relative to control; assay type: functional; conditions: read-out: Activity; outline: as §1
SK-MEL-28 = test: Growth inhibition against human SK-MEL-28 cells incubated for 48 hrs by sulforhodamine B assay; assay type: functional

Compound	growth at 10 µM (UACC-62) [%]	CC50 (OVCAR-4) [nM]	growth at 1 µM (UO-31) [%]	growth at 1 µM (SN12C) [%]	growth at 10 µM (MDA-MB-231) [%]	growth at 0.01 µM (SK-MEL-2 [1]) [%]	growth at 1 µM (OVCAR-5) [%]	CC50 (IGROV-1) [nM]	TGI (SR) [nM]	growth at 100 µM (SK-MEL-2 [2]) [%]	Activity (Calf thymus DNA) [%]	growth at 100 µM (UACC-257 [3]) [%]	growth at 100 µM (HCC 2998) [%]	TGI (ACHN) [nM]	growth at 1 µM (SK-OV-3) [%]	growth at 1 µM (A549) [%]	growth at 10 µM (COLO 205) [%]	growth at 0.01 µM (MOLT-4) [%]	CC50 (Hs-578T) [nM]	TGI (BT-549) [nM]	further results
COc1ccc(-c2cn3ccnc3c(-c3ccc4ncn(C5CCCCC5)c4c3)n2)cc1	7	> 100000	55	66	12	96	75	> 100000	> 100000	3	20.8	55	20	> 100000	34	63	1	100	> 100000	3910	GI50 (UACC-257 [4]): > 100000 nM; GI50 (NCI/ADR-RES): 618 nM; growth at 10 µM (LOX IMVI): 17%; growth at 10 µM (SF-539): -53%; growth at 100 µM (SNB-75 [5]): 11%; growth at 1 µM (MCF7): 40%; growth at 100 µM (OVCAR-3): 17%; growth at 0.01 µM (NCI-H23): 97%; growth at 10 µM (SNB-75 [6]): 3%; growth at 0.01 µM (OVCAR-8 [7]): 105%; growth at 0.1 µM (RXF 393): 104%; growth at 10 µM (OVCAR-8 [8]): 8%; GI50 (HL-60): 1060 nM; growth at 100 µM (HCT-15): 13%; GI50 (SK-MEL-28): 2100 nM
c1ccc(Cn2cnc3ccc(-c4nc(-c5ccc6c(c5)ncn6C5CCCCC5)cn5ccnc45)cc32)cc1	-37	> 100000	78	95	-63	94	89	> 100000	> 100000	-33	15.3	-27	-89	> 100000	100	106	-61	112	> 100000	2680	GI50 (UACC-257 [4]): 2240 nM; GI50 (NCI/ADR-RES): 1980 nM; growth at 10 µM (LOX IMVI): -90%; growth at 10 µM (SF-539): -75%; growth at 100 µM (SNB-75 [5]): -47%; growth at 1 µM (MCF7): 87%; growth at 100 µM (OVCAR-3): -19%; growth at 0.01 µM (NCI-H23): 94%; growth at 10 µM (SNB-75 [6]): -70%; growth at 0.01 µM (OVCAR-8 [7]): 106%; growth at 0.1 µM (RXF 393): 105%; growth at 10 µM (OVCAR-8 [8]): -23%; GI50 (HL-60): 2880 nM; growth at 100 µM (HCT-15): 3%; GI50 (SK-MEL-28): 2430 nM
